The list is not random: actives were taken first. Their share in the collection is about 2.3%.
MEKK2 mut-MEK5 = MEK5 binding signal on mutant MEKK2 PB1, primary screen, biochemical, multiplex bead flow cytometry, Alexa488-MEK5 | percent response, % at 10 µM | hit rate 0.35% among 290,000 | Alexa488-MEK5 binding to MEKK2 mutant; in the data active = percent response above about 24%, passing the limit was not always enough
MEKK3 PB1 HTS = modulators of MEKK3-MEK5 PB1 binding, primary screen, biochemical, wildtype MEKK3, multiplex bead flow cytometry, Alexa488-MEK5; binding response (% of control), % at 10 µM; Mitogen-activated protein kinase kinase kinase 3 (Homo sapiens), Q99759; hit rate 1.4% among 290,000; AID 1529, 2009; bead-based flow cytometry, Alexa488-MEK5 binding to MEKK3; actives lie on both sides; 0 = blocked by unlabeled MEK5, 100 = vehicle;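 active = binding response more than 3 SD above or below the average of its plate-row segment, actives on both sides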;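 note: Alexa488 bead fluorescence after subtracting the streptavidin-only scavenger bead signal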
Target sequence (Q99759 whole entry, looked up): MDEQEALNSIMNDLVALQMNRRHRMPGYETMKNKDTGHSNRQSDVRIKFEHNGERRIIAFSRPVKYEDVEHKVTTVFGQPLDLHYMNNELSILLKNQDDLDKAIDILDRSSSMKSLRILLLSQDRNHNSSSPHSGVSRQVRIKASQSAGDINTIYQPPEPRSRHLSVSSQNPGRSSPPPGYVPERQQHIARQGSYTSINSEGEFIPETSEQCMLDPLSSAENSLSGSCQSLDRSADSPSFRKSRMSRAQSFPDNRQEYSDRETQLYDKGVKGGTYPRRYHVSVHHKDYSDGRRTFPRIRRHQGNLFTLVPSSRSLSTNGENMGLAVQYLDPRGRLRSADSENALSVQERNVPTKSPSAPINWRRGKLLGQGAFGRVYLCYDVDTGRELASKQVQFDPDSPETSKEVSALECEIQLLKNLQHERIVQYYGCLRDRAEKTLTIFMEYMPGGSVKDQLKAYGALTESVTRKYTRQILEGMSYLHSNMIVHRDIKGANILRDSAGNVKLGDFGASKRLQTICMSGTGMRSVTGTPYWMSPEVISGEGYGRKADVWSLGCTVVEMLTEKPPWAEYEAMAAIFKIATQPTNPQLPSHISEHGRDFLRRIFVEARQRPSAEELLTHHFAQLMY
Arrestin-AP2 inh = inhibitors of beta-arrestin/AP2 binding, primary screen, biochemical, GPCR trafficking, flow cytometry; AID 504490, 2011; beta-arrestin 1 C-terminal peptide binding to AP2 beta2-adaptin appendage (human); FITC-arrestin peptide / GST-AP2 beads; AP2 beta2 appendage carries R879A mutation; inhibition, % at 10 µM; hit rate 0.31% among 340,000;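 active = inhibition above a set limit, near 3 SD of compounds lacking own fluorescence, cut at about 54% in these data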
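Assay system: GST-AP2 R879A bound to glutathione beads, E. coli-expressed; Medium: PBS with 0.05% Tween 20 and 0.1% BSA; Also added: fluorescein-tagged arrestin peptide at 50 nM final; Timing: 12 min plus 1 h, RT; Measured by: flow cytometry, FL1 (488/535 nm); Evaluation: percent drop in bead-associated FITC signal.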
MEKK2 WT-MEK5 = modulators of MEK5 binding to wildtype MEKK2, primary screen, biochemical, multiplex bead flow cytometry, Alexa488-MEK5; Mitogen-activated protein kinase kinase kinase 2 (Homo sapiens), Q9Y2U5; Alexa488-MEK5 binding to MEKK2 WT; actives lie on both sides; binding response (% of control), % at 10 µM; hit rate 1.1% among 290,000; AID 1531, 2009; in the data active = binding response below about 67% or above about 130%
MEKK2wt confirm = modulators of MEK5 binding to wildtype MEKK2, confirmation, biochemical, single concentration, multiplex bead flow cytometry | binding response (% of control), % at 10 µM | Alexa488-MEK5 binding to MEKK2 WT; actives lie on both sides | hit rate 2.4% among 5,900 | shares compounds with MEKK3 PB1 HTS; in the data active = binding response below about 16% or above about 210%; inactive = in between
MEKK2mut confirm = mutant MEKK2 PB1-MEK5 binding signal retest – biochemical, single concentration, multiplex bead flow cytometry, confirmation; shares compounds with MEKK3 PB1 HTS; AID 1893, 2009; hit rate 2% among 5,900; Alexa488-MEK5 binding to MEKK2 mutant; percent response, % at 10 µM; in the data active = percent response mostly above about 71%, no sharp cut-off; inactive = mostly below about 38%;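 note: higher means compound restores mutant binding toward wildtype level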
MEKK3 confirm = MEKK3 wild-type PB1 binding to MEK5, inhibitors, confirmation, biochemical, bead multiplex flow cytometry, single concentration, wildtype | hit rate 1.8% among 5,900 | AID 1894, 2009 | Alexa488-MEK5 binding to MEKK3; hits give low values | shares compounds with MEKK3 PB1 HTS | binding response (% of control), % at 10 µM;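 active = binding response below 72% of control, or above a set upper limit, though filed actives all read lower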;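 note: lower values mean stronger disruption of MEK5 binding to MEKK3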
Hits are given with their value; n = inactive; x = not tested or not shown; [ ] = dose if it differs, or a comment.

SMILES	MEKK2 mut-MEK5	MEKK3 PB1 HTS	Arrestin-AP2 inh	MEKK2 WT-MEK5	MEKK2wt confirm	MEKK2mut confirm	MEKK3 confirm
COc1ccccc1N1CCN(C(=O)CCC(=O)O)CC1	n	n	n	n	x	x	x
O=C(c1cccc([N+](=O)[O-])c1)N1CCCC(C(=O)N2CCc3ccccc3C2)C1 (stereo not given)	n	n	n	n	x	x	x
CC1CCCN(CCOc2ccc(Br)cc2)C1 (stereo not given)	n	198.0	n	n	n	n	n
CC(=O)c1ccc(S(=O)(=O)N(CCCO)Cc2cc3cc4c(cc3[nH]c2=O)OCCO4)cc1	n	n	n	n	x	x	x
COc1ccccc1OCCCOc1c(Cl)cc(C)cc1Cl	n	134	n	n	n	n	n
c1ccc(CCc2cccnc2)cc1	x	x	n	x	x	x	x
CCn1c(Cc2ccccc2)nnc1SCC(=O)N1CCCC1=O	n	n	n	n	x	x	x
Cc1ccc(-c2c[n+](CC(=O)Nc3nc(-c4ccc(F)cc4)cs3)c3n2CCC3)cc1	76	n	n	226	n	76	n
O=C(CNC(=O)c1ccc(S(=O)(=O)N2CCCC2)cc1)N/N=C/c1ccccc1Cl	n	73.0[inhibitor]	n	n	n	n	n
COCCCNC(=O)c1ccc2c(c1)OCO2	n	67.0[inhibitor]	n	n	n	n	n
CCOc1ccc(N2CC(C(=O)NC3CCSC3=O)CC2=O)cc1 (stereo not given)	n	n	n	n	x	x	x
CN(C)C(=O)N1CCC(C(=O)NCc2ccccc2)CC1	n	1.0[inhibitor]	n	-2.0[inhibitor]	n	n	n
Cc1ccc(C(=O)Nc2ccncc2)cc1[N+](=O)[O-]	n	n	n	n	x	x	x
O=C(O)CCN1C(=O)C2C3CC(C2C1=O)C1C(c2ccccc2)c2sc(=O)n(-c4ccccc4)c2SC31 (stereo not given)	n	129	n	n	n	n	n
c1ccc(N(c2ccccc2)c2nc(N3CCCC3)nc(-n3ccnc3)n2)cc1	x	x	n	x	x	x	x
CN1CCC(N(C)C(=O)/C(C#N)=C\c2ccc(OC(F)F)cc2)CC1	x	x	n	x	x	x	x
Cc1ccnc(NC(=O)c2ccc(OCc3c(C)noc3C)cc2)c1	x	x	n	x	x	x	x
COc1ccc(/C=C/C(=O)NCCCN2CCCCCC2)cc1	28	n	n	155	n	n	n
COc1nc(NCCO)nc(Nc2ccccc2F)n1	n	n	n	n	x	x	x
Cc1ccc(CSCCNS(C)(=O)=O)cc1	n	58[inhibitor]	n	n	n	n	n
CCCCCCCCCCC[N+](C)(C)CC/C=C1/c2ccccc2Sc2ccc(Cl)cc21	143.0	n	n	278.0	n	n	n
CSc1nc2ccccc2n1CC(=O)Nc1c(C)cccc1C	n	49.0[inhibitor]	n	n	n	n	n
CN(C)c1cc(-c2cccc(C(F)(F)F)c2)oc(=O)c1Cl	x	x	n	x	x	x	x
CCN1CCN(c2cc(C)c3cc(NC(=O)Cc4ccc(OC)c(OC)c4)ccc3n2)CC1	26.0	n	n	n	n	n	n
CC1CCCN(CCOCCOc2ccc(Cl)cc2Br)C1 (stereo not given)	n	n	n	n	x	x	x
SMILES	MEKK2 mut-MEK5	MEKK3 PB1 HTS	Arrestin-AP2 inh	MEKK2 WT-MEK5	MEKK2wt confirm	MEKK2mut confirm	MEKK3 confirm
COc1ccc(CCNC(=O)CCc2cn(C)c3ccccc23)c(OC)c1OC	27.0	n	n	n	n	n	n
CCCCC(C(=O)OCC)C(N)Cc1ccc(F)cc1 (stereo not given)	n	n	n	n	x	x	x
CCNC(=S)NCc1ccc(F)cc1	n	134	n	n	n	n	n
O=C(CC1NCCc2ccccc21)Nc1ccc(Oc2ccccc2)cc1 (stereo not given)	n	n	n	160	n	n	n
COc1ccc(/C=C2/C(=O)N(Cc3ccccc3)N=C2C)cc1	n	128	x	n	n	n	n
Cc1onc(-c2c(Cl)cccc2Cl)c1NC(=O)NN(C)C	n	n	n	n	x	x	x
COc1ccccc1CN1CCCC(CN(CCN(C)C)C(=O)C2CCCC2)C1 (stereo not given)	34	n	n	135	n	n	n
O=C(Nc1ccncc1)Nc1cccc(C(F)(F)F)c1	n	n	n	n	x	x	x
O=C(CNC(=O)c1cccs1)Nc1ccc(N2CCOCC2)cc1	x	x	n	x	x	x	x
CCN(CC)CCCN(C(=O)c1ccco1)c1nc(-c2ccc(Cl)cc2)cs1	39	n	n	169	n	n	n
COc1ccc(/C=C/C(=O)OCC(=O)Nc2cccc(C(C)=O)c2)cc1	n	149	n	n	n	n	n
CC1C=CCC2C(=O)N(c3ccc(OC(=O)c4ccco4)cc3)C(=O)C12 (stereo not given)	n	161	n	n	n	n	n
CCN(CC)S(=O)(=O)c1ccc(NC(=O)Nc2cccc(C(F)(F)F)c2)cc1	n	n	n	144	n	n	n
COc1ccc(N(CC(=O)N2CCN(c3ccc(F)cc3)CC2)S(=O)(=O)c2c(C)noc2C)cc1	n	n	n	n	x	x	x
CCOC(=O)c1c(NC(=O)COC(=O)CCOc2cc(C)ccc2C)sc(C(=O)N(C)C)c1C	x	x	n	x	x	x	x
C[C@H](CO)N1C[C@H](C)[C@@H](CN(C)Cc2ccc(C(=O)Nc3ccccc3N)cc2)Oc2c(NC(=O)C3CCCCC3)cccc2C1=O	x	x	n	x	x	x	x
O=C(Nc1ccc2c(c1)CCC2)c1ccccc1F	n	135.0	n	n	n	n	n
CCN(CC)CCn1c(SCC(=O)Nc2ccc(F)cc2)nc2c(sc3ccccc32)c1=O	n	n	x	n	x	x	x
c1ccc(C[C@H]2CN=C(Nc3ccccc3)N2CCC2CCCC2)cc1	x	x	n	x	x	x	x
Cc1cc(C)n(CCc2nc(-c3ccc(F)cc3)cs2)n1	n	n	n	n	x	x	x
CCCN(CC(=O)Nc1ccccc1C)C(=O)/C=C/c1ccc(S(=O)(=O)N2CCCCCC2)cc1	x	x	n	x	x	x	x
COc1ccc(CC2(C)OC(c3ccccc3)=NN2C(C)=O)cc1 (stereo not given)	n	n	n	n	x	x	x
CC(CNC(=O)c1cccs1)c1ccc([N+](=O)[O-])cc1 (stereo not given)	n	n	n	n	x	x	x
CCOC(=O)C(=O)N1CCN(c2ccccc2OC)CC1	n	71[inhibitor]	n	n	n	n	n
COc1ccc(CCNC(=S)Nc2ccc(S(=O)(=O)Nc3ncccn3)cc2)cc1OC	n	n	n	n	x	x	x

Bioassay records from PubChem.
